Results on 16 compounds are retold here after ChEMBL document CHEMBL2046351, “Discovery of cyclic sulfone hydroxyethylamines as potent and selective β-site APP-cleaving enzyme 1 (BACE1) inhibitors: structure-based design and in vivo reduction of amyloid β-peptides” (J Med Chem, 2012).

The structures appear in SMILES notation. pIC50: −log10 of the molar value.

For one series, the target named is Cathepsin D (Homo sapiens, UniProt P07339). Briefly: Inhibition of human recombinant CatD using Mca-GKPILFFRLK(DNP)-dR-NH2 as substrate after 1 hr by fluorescence analysis.
In series [1] the test system is MDR1 (human). Description: Apparent permeability across MDCK cells expressing human MDR1 at 5 uM after 2 hrs by LC-MS analysis. The conditions noted are these: dog. Type of series: ADME, cell-based, Canis lupus familiaris. In outline: (§1)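 MDCK cells retrovirally transduced with human MDR1, seeded on transwells ≥3 days; bidirectional transport at 5 μM, 2 h, 37 °C, LC/MS quantitation. Papp = (dQ/dt)/(A·C0), A 0.11 cm2; ER = Papp B>A / Papp A>B. Means of at least three experiments.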

Series [2] relates to MDR1 (human). Description: Efflux ratio of permeability from basolateral to apical over apical to basolateral side of MDCK cells expressing human MDR1 at 5 uM after 2 hrs by LC/MS analysis. Type of series: ADME, cell-based, Canis lupus familiaris. The conditions noted are these: dog. A digest of the protocol: as §1
For a further series, the species on record is Homo sapiens. Description: Selectivity index, ratio of IC50 for human recombinant CatD to IC50 for human recombinant BACE1.
Series [3] has as its target T1, Beta-secretase 1 (Homo sapiens, UniProt P56817).
The subject of another series is Brain. Description: Drug uptake in APP51/16 transgenic mouse brain at 180 umol/kg, po measured 4 hrs post dosing by LC/MS/MS analysis. To be noted: in vivo. The series is classed as ADME, organism-based. A digest of the protocol: (§2)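 APP51/16 transgenic mice given oral gavage (10 mL/kg); blood and forebrain taken at 4 h postdose. Blood extracted by acetonitrile precipitation; brain homogenized in water, then acetonitrile-precipitated. LC-MS/MS quantitation against weighted linear calibration of analyte/internal standard area ratio.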

Series [4] is described as follows: Drug uptake in APP51/16 transgenic mouse blood at 180 umol/kg, po measured 4 hrs post dosing by LC/MS/MS analysis. Type of series: ADME, organism-based. The conditions noted are these: read-out: Drug uptake. In outline: as §2
The subject of series [5] is Mus musculus. Briefly: Antialzheimer activity in APP51/16 transgenic mouse expressing human APP51/16Npa and mouse Thy1 assessed as reduction in amyloid beta (1 to 40) reduction at 180 umol/kg, po measured 4 hrs post dosing. The series is classed as functional. The arrangement: scale not given: the % may be the effect or the level left. In outline: (§3)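 Hemizygous APP51/16 mice (human APP751 wild-type under murine Thy-1 cassette, C57BL/6 background) gavaged (10 mL/kg), decapitated at 4 h. Forebrain homogenized in TBS with protease inhibitors, 1% TX-100 extract, spun 100000 rpm 30 min 4 °C. Aβ40 by 6E10 electrochemiluminescence immunoassay against spiked nontransgenic extract standards; C99 by APP-C8 western blot, densitometry. Two-tailed Student's t test versus vehicle.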

Series [6] concerns Mus musculus. Description: Antialzheimer activity in APP51/16 transgenic mouse expressing human APP51/16Npa and mouse Thy1 assessed as reduction in brain C99 level reduction at 180 umol/kg, po measured 4 hrs post dosing. Type of series: functional. Set-up: scale not given: the % may be the effect or the level left. In outline: as §3
The target in the next series is Cytochrome P450 3A4 (Homo sapiens, UniProt P08684). Description: Inhibition of CYP3A4. Type of series: ADME.
Series [7] has as its target T1, Beta-secretase 1. Description: Inhibition of human BACE-1 mediated amyloid beta 40 release in Chinese hamster CHO cells expressing human wild-type APP.

Chain of Cathepsin D (P07339 65-162 limits assumed): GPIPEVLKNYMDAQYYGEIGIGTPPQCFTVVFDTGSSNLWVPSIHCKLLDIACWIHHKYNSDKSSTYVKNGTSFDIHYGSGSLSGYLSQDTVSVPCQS
Chain of Cathepsin D (P07339 169-412 limits assumed): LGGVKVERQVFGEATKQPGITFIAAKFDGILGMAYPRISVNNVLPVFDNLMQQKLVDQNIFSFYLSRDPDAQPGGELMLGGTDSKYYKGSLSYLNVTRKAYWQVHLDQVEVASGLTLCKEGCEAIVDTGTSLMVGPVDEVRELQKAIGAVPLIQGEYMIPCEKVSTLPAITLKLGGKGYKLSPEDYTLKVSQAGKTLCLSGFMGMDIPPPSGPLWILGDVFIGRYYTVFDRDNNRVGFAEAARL
T1 sequence (P56817 whole entry): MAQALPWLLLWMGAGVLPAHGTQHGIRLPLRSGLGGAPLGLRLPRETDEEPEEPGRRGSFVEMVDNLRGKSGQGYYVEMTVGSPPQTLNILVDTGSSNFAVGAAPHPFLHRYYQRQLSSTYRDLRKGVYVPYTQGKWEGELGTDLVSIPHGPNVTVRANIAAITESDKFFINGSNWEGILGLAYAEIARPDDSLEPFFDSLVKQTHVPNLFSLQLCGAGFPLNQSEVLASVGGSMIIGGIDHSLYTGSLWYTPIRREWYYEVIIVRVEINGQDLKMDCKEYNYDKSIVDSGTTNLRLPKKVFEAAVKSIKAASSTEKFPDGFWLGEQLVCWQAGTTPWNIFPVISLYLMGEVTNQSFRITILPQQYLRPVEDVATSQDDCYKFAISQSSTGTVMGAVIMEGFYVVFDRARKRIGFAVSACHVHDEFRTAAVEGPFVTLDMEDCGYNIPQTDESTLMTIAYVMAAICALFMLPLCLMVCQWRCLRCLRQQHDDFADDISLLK
Chain of Cytochrome P450 3A4 (P08684 whole entry): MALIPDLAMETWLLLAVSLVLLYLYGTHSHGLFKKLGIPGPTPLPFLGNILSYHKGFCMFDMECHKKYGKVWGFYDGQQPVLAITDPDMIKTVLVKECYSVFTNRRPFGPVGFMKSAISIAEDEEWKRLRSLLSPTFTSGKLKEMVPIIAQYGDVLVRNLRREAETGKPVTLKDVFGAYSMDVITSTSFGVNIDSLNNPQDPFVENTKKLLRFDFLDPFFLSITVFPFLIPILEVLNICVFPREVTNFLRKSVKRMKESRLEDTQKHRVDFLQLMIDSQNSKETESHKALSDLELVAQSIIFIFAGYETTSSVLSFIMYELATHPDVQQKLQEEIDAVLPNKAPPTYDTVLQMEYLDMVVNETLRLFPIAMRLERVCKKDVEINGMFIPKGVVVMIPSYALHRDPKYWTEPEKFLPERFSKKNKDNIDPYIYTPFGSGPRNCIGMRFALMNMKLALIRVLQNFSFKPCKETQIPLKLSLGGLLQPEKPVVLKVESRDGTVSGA

Regarding `CC(C)(C)c1cccc(CN[C@H]2CS(=O)(=O)C[C@@H](Cc3ccc(N)c(F)c3)[C@@H]2O)c1`, the pIC50 – broadly, the IC50 on a negative log10 scale, so that one unit is a factor of ten – was 5.60 at Cathepsin D and 6.46 against Beta-secretase 1 [3]. The Papp (as a rule, a coefficient for how fast a substance crosses the barrier) at 2 h, 5 µM with MDR1 (human) [1] turned out to be 21 ×10⁻⁶ cm/s. The efflux ratio (usually the permeability from basolateral to apical divided by that in the opposite direction, in the common usage) at 2 h, 5 µM with MDR1 (human) [2] came out at 1. Moreover, in the series listed under Homo sapiens, the Ratio IC50 amounted to 5.

With `CCc1cc(C[C@@H]2CS(=O)(=O)C[C@H](NCc3cccc(C(C)(C)C)c3)[C@H]2O)cc(F)c1NC(C)=O`, the pIC50 is 5.64 at Cathepsin D and 8.10 at Beta-secretase 1 [3]. In addition, the apparent permeability coefficient (Papp) at 2 h, 5 µM in the series on MDR1 (human) [1] turned out to be 17 ×10⁻⁶ cm/s. Further, the efflux ratio at 2 h, 5 µM with MDR1 (human) [2] came to 41. In addition, the Ratio IC50 in the series filed under Homo sapiens was over 100.

In the case of `COC[C@@H](Oc1cc(C[C@@H]2CS(=O)(=O)C[C@H](NCc3cccc(C(C)(C)C)c3)[C@H]2O)cc(F)c1N)C(F)(F)F`, the pIC50 at Cathepsin D was 6.60. Besides, the Papp at 2 h, 5 µM in the series on MDR1 (human) [1] was determined as 13 ×10⁻⁶ cm/s. This compound also returned a Drug uptake in the series on Brain of 1.9 nmol/g. Moreover, in [4], the concentration at 4 h turned out to be 7.3 µM. Further, the Activity in the series on Mus musculus [5] is reported as 31%; with Mus musculus [6], 48%.

`CC(C)(O)c1cccc(CN[C@H]2CS(=O)(=O)C[C@@H](Cc3cc(F)c(N)c(OC(C(F)(F)F)C(F)(F)F)c3)[C@@H]2O)c1`: the pIC50 on Cathepsin D is 5.88; at Cytochrome P450 3A4, 5.68; against Beta-secretase 1 [3] it was 8.70. The Papp at 2 h, 5 µM in the series on MDR1 (human) [1] is 11 ×10⁻⁶ cm/s. Also, in the series on MDR1 (human) [2], the efflux ratio at 2 h, 5 µM came to 30.

For the compound `CC1(C)OCc2ccc(CN[C@H]3CS(=O)(=O)C[C@@H](Cc4cc(F)c(N)c(OC(C(F)(F)F)C(F)(F)F)c4)[C@@H]3O)cc21`, the pIC50 is 5.82 at Cathepsin D and 6.15 against Cytochrome P450 3A4. In the series on MDR1 (human) [1], the Papp at 2 h, 5 µM was found to be 21 ×10⁻⁶ cm/s.

For the compound `CCCN1CCC[C@@]12CCN([C@@H](C)C(=O)N[C@@H](Cc1ccccc1)[C@H](O)CNCc1cccc(C(C)C)c1)C2=O`, in the series with MDR1 (human) [1], the Papp at 2 h, 5 µM was determined as 11 ×10⁻⁶ cm/s. The efflux ratio at 2 h, 5 µM in the series on MDR1 (human) [2] was determined as 23. Further, the pIC50 on Beta-secretase 1 [7] is 8.00.

Take `CC(C)(C)c1cccc(CN[C@H]2CS(=O)(=O)C[C@@H](Cc3cc(F)c(N)c(Br)c3)[C@@H]2O)c1`: the figures for the pIC50 on Cathepsin D and on Beta-secretase 1 [3] were 6.47 and 7.26, respectively. Besides, the Papp at 2 h, 5 µM with MDR1 (human) [1] was determined as 13 ×10⁻⁶ cm/s. In addition, the efflux ratio at 2 h, 5 µM with MDR1 (human) [2] worked out at 2. For the same compound, the Ratio IC50 in the series filed under Homo sapiens turned out to be 5.

With `CC(C)(C)Cn1cc(CN[C@H]2CS(=O)(=O)C[C@@H](Cc3cc(F)c(N)c(OC(C(F)(F)F)C(F)(F)F)c3)[C@@H]2O)cn1`, the pIC50 on Cathepsin D is 5.55; at Cytochrome P450 3A4, 5.17; on Beta-secretase 1 [3], 7.44. The Papp at 2 h, 5 µM in the series on MDR1 (human) [1] was determined as 16 ×10⁻⁶ cm/s. The efflux ratio at 2 h, 5 µM in the series with MDR1 (human) [2] is 46.

For the compound `CC(C)(C)Cc1cc(CN[C@H]2CS(=O)(=O)C[C@@H](Cc3cc(F)c(N)c(OC(C(F)(F)F)C(F)(F)F)c3)[C@@H]2O)no1`, the figures for the pIC50 at Cathepsin D, at Cytochrome P450 3A4 and against Beta-secretase 1 [3] were 6.29, 6.40 and 8.15, respectively. Besides, the Papp at 2 h, 5 µM in the series with MDR1 (human) [1] came to 20 ×10⁻⁶ cm/s. Moreover, the efflux ratio at 2 h, 5 µM in the series on MDR1 (human) [2] amounted to 8.

With `Nc1c(F)cc(C[C@@H]2CS(=O)(=O)C[C@H](NCc3cccc(OC(F)(F)F)c3)[C@H]2O)cc1OC(C(F)(F)F)C(F)(F)F`, the pIC50 was 5.60 at Cathepsin D, 5.04 against Cytochrome P450 3A4 and 7.36 on Beta-secretase 1 [3]. Moreover, the Papp at 2 h, 5 µM in the series with MDR1 (human) [1] came out at 12 ×10⁻⁶ cm/s. Further, the efflux ratio at 2 h, 5 µM in the series with MDR1 (human) [2] came out at 6.

`CC(C)(C)c1ccnc(CN[C@H]2CS(=O)(=O)C[C@@H](Cc3cc(F)c(N)c(OC(C(F)(F)F)C(F)(F)F)c3)[C@@H]2O)c1`: the pIC50 was 5.51 at Cathepsin D, 6.40 at Cytochrome P450 3A4 and 7.17 at Beta-secretase 1 [3]. For the same compound, the Papp at 2 h, 5 µM in the series on MDR1 (human) [1] is 38 ×10⁻⁶ cm/s. In the series with MDR1 (human) [2], the efflux ratio at 2 h, 5 µM came to 17.

With `CCOc1cc(C[C@@H]2CS(=O)(=O)C[C@H](NCc3cccc(C(C)(C)C)c3)[C@H]2O)cc(F)c1N`, the values for the pIC50 at Cathepsin D and at Beta-secretase 1 [3] were 5.99 and 7.62, respectively. Besides, the Papp at 2 h, 5 µM with MDR1 (human) [1] came to 18 ×10⁻⁶ cm/s. In the series with MDR1 (human) [2], the efflux ratio at 2 h, 5 µM amounted to 3. This compound displayed a Drug uptake in the series with Brain of 3.1 nmol/g. In addition, in series [4], the concentration at 4 h worked out at 9 µM. For the same compound, the Activity in the series with Mus musculus [5] was 34%; with Mus musculus [6] it was 54%. In the series listed under Homo sapiens, the Ratio IC50 was determined as 40.

Consider `CCCOc1cc(C[C@@H]2CS(=O)(=O)C[C@H](NCc3cccc(C(C)(C)C)c3)[C@H]2O)ccc1N`, for which the pIC50 at Cathepsin D was 5.28; against Beta-secretase 1 [3] it was 7.35. Besides, the Papp at 2 h, 5 µM with MDR1 (human) [1] was found to be 7 ×10⁻⁶ cm/s. For the same compound, the efflux ratio at 2 h, 5 µM in the series on MDR1 (human) [2] turned out to be 2. Moreover, the Ratio IC50 in the series filed under Homo sapiens is over 100.

For `CC(C)(CO)c1cccc(CN[C@H]2CS(=O)(=O)C[C@@H](Cc3cc(F)c(N)c(OC(C(F)(F)F)C(F)(F)F)c3)[C@@H]2O)c1`, the pIC50 is 6.22 at Cathepsin D, 6.10 against Cytochrome P450 3A4 and 8.70 against Beta-secretase 1 [3]. The Papp at 2 h, 5 µM in the series on MDR1 (human) [1] is 12 ×10⁻⁶ cm/s. In addition, in the series on MDR1 (human) [2], the efflux ratio at 2 h, 5 µM is 35.

As for `CC(C)(C)c1cccc(CN[C@H]2CS(=O)(=O)C[C@@H](Cc3cc(F)c(N)c(OCC(F)F)c3)[C@@H]2O)c1`, the pIC50 is 6.17 on Cathepsin D and 8.22 against Beta-secretase 1 [3]. Also, the Papp at 2 h, 5 µM with MDR1 (human) [1] amounted to 22 ×10⁻⁶ cm/s. Moreover, the efflux ratio at 2 h, 5 µM in the series with MDR1 (human) [2] amounted to 10. Further, the Drug uptake with Brain was 2.1 nmol/g. In series [4], the concentration at 4 h is 12.2 µM. The values for the Activity in the series with Mus musculus [5] and in the series on Mus musculus [6] were 18% and 32%, respectively. Besides, in the series filed under Homo sapiens, the Ratio IC50 was over 100.

Take `CCCc1cc(C[C@@H]2CS(=O)(=O)C[C@H](NCc3cccc(C(C)(C)C)c3)[C@H]2O)cc(F)c1N`: the results for the pIC50 on Cathepsin D and against Beta-secretase 1 [3] were 5.86 and 6.89, respectively. Further, in the series on MDR1 (human) [1], the Papp at 2 h, 5 µM came to 7 ×10⁻⁶ cm/s. The efflux ratio at 2 h, 5 µM in the series on MDR1 (human) [2] came out at 2.
